These results are taken from ChEMBL document CHEMBL6087457, “Discovery of MDI-114215: A Potent and Selective LIMK Inhibitor To Treat Fragile X Syndrome” (J Med Chem, 2025).

The target of series [1] is LIM domain kinase 1 (Mus musculus) (UniProt P53668). The experiment in a line: Ex vivo inhibition of LIMK in hippocampus of mouse assessed as reduction in p-cofilin level at 3 uM incubated for 30 mins by Western blot analysis. The format is functional. The gist of the method:
(§1)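 Acute hippocampal slices from P7–9 WT and Fmr1 KO mice, incubated with vehicle (DMSO) or 3 μM LIMK inhibitor. p-Cofilin and total cofilin measured by Western blot and expressed as a p-cofilin/cofilin ratio. n = 2–4 animals per group. Significance by one-way ANOVA with Dunnett's multiple comparisons test.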

Series [2] shares this target. The experiment in a line: Ex vivo inhibition of LIMK in hippocampus of Fmr1 KO mouse model of FXS assessed as reduction in p-cofilin level at 3 uM incubated for 30 mins by Western blot analysis. Type of series: functional. The gist of the method:
as §1

The nature of series [3]: Drug concentration in plasma of CD-1 mouse at 30 mg/kg/day, ip treated daily for 28 days. The format is ADME, organism-based. The following applies: time 28 day.
For series [4], the target named is T1, Cytochrome P450 1A2 (Homo sapiens, UniProt P05177).
T1 sequence (P05177 whole entry): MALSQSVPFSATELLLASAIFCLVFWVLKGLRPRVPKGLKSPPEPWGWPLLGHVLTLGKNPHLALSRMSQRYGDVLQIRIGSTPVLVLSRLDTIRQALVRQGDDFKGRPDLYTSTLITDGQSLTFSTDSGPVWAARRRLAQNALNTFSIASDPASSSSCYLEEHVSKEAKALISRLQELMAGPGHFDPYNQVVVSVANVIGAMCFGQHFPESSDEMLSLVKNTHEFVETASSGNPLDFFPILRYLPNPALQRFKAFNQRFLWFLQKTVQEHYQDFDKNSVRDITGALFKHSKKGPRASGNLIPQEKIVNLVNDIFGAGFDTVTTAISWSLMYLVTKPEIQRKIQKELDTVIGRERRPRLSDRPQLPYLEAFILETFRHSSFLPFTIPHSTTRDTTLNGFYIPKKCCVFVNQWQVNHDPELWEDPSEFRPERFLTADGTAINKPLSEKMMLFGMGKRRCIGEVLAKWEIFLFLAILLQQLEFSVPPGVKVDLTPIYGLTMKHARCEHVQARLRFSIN
The experiment in a line: Inhibition of CYP1A2 (unknown origin). The format is ADME, microsomes, Liver, Microsome.

Series [5] deals with Cytochrome P450 2C19 (Homo sapiens, UniProt P33261). The experiment in a line: Inhibition of CYP2C19 (unknown origin). The format is ADME, microsomes, Liver, Microsome.
Sequence of Cytochrome P450 2C19 (P33261 whole entry): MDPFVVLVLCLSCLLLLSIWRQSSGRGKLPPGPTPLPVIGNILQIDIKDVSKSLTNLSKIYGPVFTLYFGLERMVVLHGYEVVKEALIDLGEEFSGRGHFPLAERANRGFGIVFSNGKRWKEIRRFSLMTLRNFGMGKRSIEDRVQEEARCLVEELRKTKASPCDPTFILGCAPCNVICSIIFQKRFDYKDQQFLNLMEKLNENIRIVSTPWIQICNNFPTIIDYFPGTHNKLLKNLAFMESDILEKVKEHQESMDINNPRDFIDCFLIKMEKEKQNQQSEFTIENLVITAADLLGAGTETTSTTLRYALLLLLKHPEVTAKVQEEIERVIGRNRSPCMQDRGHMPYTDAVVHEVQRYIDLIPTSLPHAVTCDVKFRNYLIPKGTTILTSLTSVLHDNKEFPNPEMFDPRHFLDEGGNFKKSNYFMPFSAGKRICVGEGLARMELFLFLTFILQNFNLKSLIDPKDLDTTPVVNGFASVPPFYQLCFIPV
Series [6] deals with Cytochrome P450 2D6 (Homo sapiens, UniProt P10635). The experiment in a line: Inhibition of CYP2D6 (unknown origin). The format is ADME, microsomes, Liver, Microsome.
Sequence of Cytochrome P450 2D6 (P10635 whole entry): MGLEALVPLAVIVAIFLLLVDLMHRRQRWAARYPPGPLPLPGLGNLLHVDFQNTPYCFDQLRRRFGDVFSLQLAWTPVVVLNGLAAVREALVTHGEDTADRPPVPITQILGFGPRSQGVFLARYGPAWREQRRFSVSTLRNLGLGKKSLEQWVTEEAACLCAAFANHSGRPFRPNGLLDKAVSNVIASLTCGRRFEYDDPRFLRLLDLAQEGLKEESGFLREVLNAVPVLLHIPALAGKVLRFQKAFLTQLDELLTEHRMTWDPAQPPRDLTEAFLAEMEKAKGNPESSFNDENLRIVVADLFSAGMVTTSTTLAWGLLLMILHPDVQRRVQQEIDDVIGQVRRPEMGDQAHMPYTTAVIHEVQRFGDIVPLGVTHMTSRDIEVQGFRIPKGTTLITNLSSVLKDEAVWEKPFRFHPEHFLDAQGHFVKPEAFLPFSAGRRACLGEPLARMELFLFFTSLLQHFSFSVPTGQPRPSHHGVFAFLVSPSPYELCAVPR
Series [7] can be described thus: Toxicity in CD-1 mouse assessed as body weight change at 30 mg/kg/day, ip treated daily for 28 days. The following applies: in vivo, 672 h, time 28 day. Type of series: organism-based. The gist of the method: (§2)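 Male CD-1 mice, 6 weeks old at start, dosed with vehicle or 30 mg/kg/day i.p. once daily for 28 days, followed by a 2-week treatment-free recovery. Endpoints: body weight, food consumption, clinical signs, macro- and microscopic pathology, and organ weights (male sexual organs) after […] of dosing and after recovery. Data given as mean ± SEM.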

Series [8] can be described thus: Toxicity in CD-1 mouse assessed as effect on food consumption at 30 mg/kg/day, ip treated daily for 28 days. Type of series: organism-based. The following applies: in vivo, 672 h, time 28 day. The gist of the method:
as §2

Series [9] can be described thus: Toxicity in CD-1 mouse assessed as adverse clinical signs at 30 mg/kg/day, ip treated daily for 28 days. The format is organism-based. The note with it: in vivo, 672 h, time 28 day. The gist of the method: as §2
A short description of series [10]: Toxicity in CD-1 mouse assessed as adverse macroscopic findings at 30 mg/kg/day, ip treated daily for 28 days. The format is organism-based. The note with it: in vivo, 672 h, time 28 day. The gist of the method: as §2
A short description of series [11]: Toxicity in CD-1 mouse assessed as adverse microscopic findings at 30 mg/kg/day, ip treated daily for 28 days. The format is organism-based. The following applies: in vivo, 672 h, time 28 day. The gist of the method: as §2
A short description of series [12]: Toxicity in CD-1 mouse assessed as change in epididymis weight at 30 mg/kg/day, ip treated daily for 28 days. The following applies: in vivo, 672 h, time 28 day. Type of series: organism-based. The gist of the method: as §2
Series [13] can be described thus: Toxicity in CD-1 mouse assessed as change in prostate weight at 30 mg/kg/day, ip treated daily for 28 days. Type of series: organism-based. The note with it: in vivo, 672 h, time 28 day. The gist of the method: as §2
The nature of series [14]: Toxicity in CD-1 mouse assessed as change in testis weight at 30 mg/kg/day, ip treated daily for 28 days. Type of series: organism-based. The following applies: in vivo, 672 h, time 28 day. The gist of the method:
as §2

The nature of series [15]: Toxicity in CD-1 mouse assessed as change in seminal vesicle weight at 30 mg/kg/day, ip treated daily for 28 days. Type of series: organism-based. The note with it: in vivo, 672 h, time 28 day. The gist of the method:
as §2

Series [16] can be described thus: Toxicity in CD-1 mouse assessed as inflammatory cell infiltration in epididymis at 30 mg/kg/day, ip treated daily for 28 days measured after 14 days of recovery period. The format is organism-based. The following applies: in vivo, 672 h, time 28 day. The gist of the method:
as §2

Series [17] can be described thus: Drug concentration in brain of CD-1 mouse at 30 mg/kg/day, ip treated daily for 28 days. Type of series: ADME, organism-based. The following applies: time 28 day, read-out: Ct.
Series [18] can be described thus: Toxicity in CD-1 mouse assessed as drug tolerance at 30 mg/kg/day, ip treated daily for 28 days. The format is organism-based. The note with it: in vivo, 672 h, time 28 day. The gist of the method: as §2

The source made the active and inactive calls. No cut-off for these calls is given here. Bounds are passed on as bounds.

Sequence of LIM domain kinase 1 (Mus musculus) (P53668 whole entry, the tested form may be a part): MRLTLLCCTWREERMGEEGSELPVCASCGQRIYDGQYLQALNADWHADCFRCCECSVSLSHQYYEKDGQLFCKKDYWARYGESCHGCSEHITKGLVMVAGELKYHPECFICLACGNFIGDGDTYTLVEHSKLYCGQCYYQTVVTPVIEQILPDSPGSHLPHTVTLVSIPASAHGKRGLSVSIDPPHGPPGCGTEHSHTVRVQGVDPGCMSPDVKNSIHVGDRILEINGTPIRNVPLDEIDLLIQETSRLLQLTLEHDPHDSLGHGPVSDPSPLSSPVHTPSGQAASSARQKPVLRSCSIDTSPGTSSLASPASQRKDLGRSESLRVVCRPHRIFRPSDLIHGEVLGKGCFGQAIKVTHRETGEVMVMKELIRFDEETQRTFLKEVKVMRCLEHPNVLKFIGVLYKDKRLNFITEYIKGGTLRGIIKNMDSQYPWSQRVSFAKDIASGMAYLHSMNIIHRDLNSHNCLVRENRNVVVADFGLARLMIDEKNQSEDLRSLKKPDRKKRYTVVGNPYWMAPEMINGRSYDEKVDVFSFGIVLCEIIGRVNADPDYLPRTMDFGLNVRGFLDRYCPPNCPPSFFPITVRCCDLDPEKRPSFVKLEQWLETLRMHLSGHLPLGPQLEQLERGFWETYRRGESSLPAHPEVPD

For `CCn1c(=O)c(-c2ccc(Cl)cc2Cl)cc2cnc(Nc3ccc(N4CCNCC4)c(F)c3)nc21`, the inhibition result in series [1] and in series [2] was “Active” in each case.

As for `O=C(c1ccc(S(=O)(=O)Nc2ccccc2)cc1)N(Cc1ccc(NCCO)cc1)CC1CC1`, the concentration at 672 h in series [3] amounted to 903 nM; in series [17], 62 nM. Further, the IC50 is above 25 µM in series [4], 11 µM in series [5] and above 25 µM in [6]. The Activity entry in series [7], in series [8], in series [9], in [10], in [11] and in series [12] was “Non-toxic” throughout. For the same molecule, the Activity entry in series [13], in series [14], in series [15], in series [16] and in series [18] was “Non-toxic” in each case.

With `Cc1c[nH]c2ncnc(-c3ccc(NC(=O)N(CCO)c4ccccc4)cc3)c12`, the inhibition entry in series [1] and in series [2] was “Active” each time.
